Source: PubChem BioAssay AID463191 (Sanford-Burnham Center for Chemical Genomics, 2010)
Activity calls are given as the source filed them.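 Rule for the calls: active = compounds whose mean IC50 across repeat dose response tests falls below a set limit; inactive = the rest.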

Test system: AML12 mouse hepatocytes, BODIPY lipid droplet imaging
Test: potency against lipid droplet buildup in liver cells – imaging, AML12 mouse hepatocytes, high-content, dose response (AID 463191)
Conditions: cells loaded with 100 µM oleic acid
Method in brief: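 test system = mouse AML12 hepatocytes | also added = oleic acid, 100 µM | doses = Seven-point series from 32 to 0.5 µM, 0.32% DMSO | schedule = cells grown about 20 h at 37 °C, then overnight compound exposure | measure = IC50 from per-cell lipid droplet intensity | benchmarks = 5 µM Triacsin-C | replication = duplicate points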

Compound | IC50
C/C(=N\Nc1ccc(S(=O)(=O)Nc2ccccc2)cc1[N+](=O)[O-])c1ccc(N2CCOCC2)cc1 | 1.28 µM
CC(=O)Nc1ccc(-c2csc(NC(=O)Cc3ccccc3F)n2)cc1 | 5.1 µM (inactive)
CCOc1ccccc1NC(=O)N1CCC(C(=O)c2ccc(F)cc2)CC1 | 4.48 µM
COc1ccc(/C=C(\NC(=O)c2ccc(OCC(C)C)cc2)C(=O)OCc2ccco2)cc1 | 2.71 µM
CCOc1ccc(CCNC(=O)COC(=O)c2cc(OC)cc(OC)c2)cc1OCC | 6.12 µM (inactive)
CCOc1ccc(CCNC(=O)c2cc3sccc3n2CC)cc1OCC | < 0.5 µM
COc1ccc(NC(=O)CCC(=O)Nc2cc(OC)c(NC(=O)c3cccs3)cc2OC)cc1 | 0.71 µM
CCc1c(C#N)c(SCCC(=O)Nc2ccc(OC)cc2)nc2c1C(=O)CC(C)(C)C2 | 5.31 µM (inactive)
COc1ccc(C(C(=O)NC(C)(C)C)N(Cc2ccc(F)cc2)C(=O)CCC(=O)Nc2cc(C)on2)cc1 (stereo unspecified) | 2.04 µM
CCOc1ccc(CCNC(=O)CCC(=O)N2CCSc3ccccc32)cc1OCC | < 0.5 µM
CCCCNC(=O)c1ccc2c(c1)N(C)C(=O)c1ccccc1S2 | 6.88 µM (inactive)
COc1ccc(CN(C)C(=O)CNC(=O)Cc2cccc3ccccc23)c(OC)c1OC | 4.55 µM
CCOc1ccc(CCNC(=O)c2nnc(Cc3ccc(F)cc3)o2)cc1OCC | 1.57 µM
COc1ccc(CC(=O)Nc2oc(-c3ccccc3)c(-c3ccccc3)c2C#N)cc1OC | 1.26 µM
CC(=O)c1cccc(N=Nc2c(-c3ccccc3)[nH]n(-c3ccccc3)c2=O)c1 | 0.633 µM
Cc1ccc(NC(=O)CSc2nc3ccccc3nc2N2CCCC2)cc1 | 2.11 µM
CCCCCn1c(N)c(-c2nc3ccccc3s2)c2c([N+](=O)[O-])nn(CC)c(=O)c21 | 7.46 µM (inactive)
CCOc1ccccc1NC(=O)C1CCN(C(=O)NCc2ccccc2)CC1 | < 0.5 µM
COc1ccc(C2(c3ccc(OC)cc3)NC(=O)N(CC(=O)Nc3ccc(OC)c(OC)c3)C2=O)cc1 | 6.86 µM (inactive)
O=C(Nc1nc(-c2ccc(-c3ccccc3)cc2)cs1)C1CCCO1 (stereo unspecified) | 2.23 µM
CCc1c(C#N)c(SCCC(=O)Nc2cccc(OC)c2)nc2c1C(=O)CC(C)(C)C2 | 1.41 µM
Cc1ccc(-n2nc3c(=O)n(CC(=O)NC4CCCCC4)nc(C)c3c2C)cc1 | 4.73 µM

Compound | IC50
CCCCN(C(=O)CCC(=O)Nc1cc(C)on1)C(C(=O)NC1CCCC1)c1ccc(OCC)cc1 (stereo unspecified) | 4.07 µM
CCOc1ccc(CCNC(=O)CS(=O)Cc2nc(-c3ccc(OC)c(OC)c3)oc2C)cc1OCC (stereo unspecified) | 7.64 µM (inactive)
COc1ccc(C(C(=O)NC(C)(C)C)N(Cc2ccco2)C(=O)CCC(=O)Nc2cc(C)on2)cc1 (stereo unspecified) | 4.84 µM
CCOc1ccc(CCNC(=O)Cn2cccc2C(=O)c2ccccc2C)cc1OCC | 0.867 µM
CCOc1ccccc1Nc1nnc(SCC(=O)Nc2nc(-c3ccc(OC)cc3)cs2)s1 | 1.02 µM
CCCc1ccc(-c2csc(NC(=O)Cc3cccs3)n2)cc1 | 1.48 µM
CCOc1ccc(CCNC(=O)COC(=O)c2ccc(OC)c(OC)c2OC)cc1OCC | < 0.5 µM
CCOc1ccc(CCNC(=O)CCC(=O)N2CCOc3ccc(C)cc32)cc1OCC | 1.44 µM
CCC(C(=O)NCCc1ccccc1OC)n1nc(C)c2c(C)n(-c3ccccc3)nc2c1=O (stereo unspecified) | 3.26 µM
CCOc1ccc(CCNC(=O)COC(=O)c2cc([N+](=O)[O-])ccc2N2CCOCC2)cc1OCC | 3 µM
Cc1cc(N2CCOCC2)n2nc(C)c(-c3ccccc3Cl)c2n1 | 1.05 µM
CCOc1ccc(CN(C)C(=O)CNC(=O)Cc2cccc3ccccc23)cc1 | 0.566 µM
COc1cc(NC(=O)c2cccs2)c(OC)cc1NC(=O)CCC(=O)Nc1ccc2ncccc2c1 | 2.23 µM
CCC(C)(C)NC(=O)C(c1sccc1C)N(Cc1ccco1)C(=O)c1csnn1 (stereo unspecified) | 11.9 µM (inactive)
CCOC(=O)c1ccc(NC(=O)CSc2nc3c(c(=O)n2-c2ccccc2OC)SCC3)cc1 | 1.84 µM
Cc1cccc(C(C(=O)NC2CCCC2)N(C(=O)c2csnn2)C2CCCC2)c1 (stereo unspecified) | 23.9 µM (inactive)
COc1ccc(C(C(=O)NC(C)(C)C)N(CC2CCCO2)C(=O)CCC(=O)Nc2cc(C)on2)cc1 (stereo unspecified) | 4.95 µM
O=C(NCc1ccccc1)C(c1ccccc1F)N(C(=O)c1csnn1)C1CCCC1 (stereo unspecified) | 3.49 µM
CCOc1ccc(NC(=O)CSc2nc3ccccc3nc2N2CCCC2)cc1 | 1.77 µM
CCOc1ccc(CCNC(=O)C(C)n2nc(C)n3c(cc4occc43)c2=O)cc1OCC (stereo unspecified) | 3.61 µM
CCn1cc(CCCC(=O)NCc2ccccc2OC)c2ccccc21 | 4 µM
COc1ccc(CNC(=O)CN2C(=O)NC(C)(c3cccc4ccccc34)C2=O)cc1OC (stereo unspecified) | 2.32 µM

Compound | IC50
COc1ccc(C(=O)OC(C)C(=O)NC(C)CCc2ccccc2)cc1[N+](=O)[O-] (stereo unspecified) | 0.549 µM
FC(F)Oc1ccc(-c2csc(NNC3=NCCCCC3)n2)cc1 | 0.916 µM
Cc1sc(NC(=O)Cc2ccc3c(c2)OCO3)nc1-c1ccc2c(c1)CCN2C(=O)c1ccccc1F | 1.79 µM
CCOc1ccccc1NC(=O)CCC(=O)Nc1ccccc1OCC | 4.18 µM
CCOc1ccc(CCNC(=O)Cn2cccc2C(=O)c2ccccc2)cc1OCC | 1.64 µM
CCOc1ccc(CCNC(=O)CCc2nnc3ccc(N4CCCCC4)nn23)cc1OCC | 0.582 µM
COc1ccc(NC(=O)CN2C(=O)NC(c3ccccc3)(c3ccccc3)C2=O)cc1OC | 1.6 µM
CCOc1ccc(CCNC(=O)c2cc3sc(Cl)cc3n2C)cc1OCC | < 0.5 µM
CCOc1ccc(CCNC(=O)CN2C(=O)c3cccnc3Oc3ccc(C)cc32)cc1OCC | < 0.5 µM
COc1ccc(C(=O)OCC(=O)NC(C)CCc2ccccc2)cc1OC (stereo unspecified) | 11.7 µM (inactive)
CCOc1ccc(CCNC(=O)CCS(=O)(=O)c2ccc(C)cc2)cc1OCC | 1.85 µM
CCN(CC)c1ccc(NC(=O)CCc2nnc3ccc(N4CCCC4)nn23)c(C)c1 | 2.35 µM
c1cc2c(cc1-c1csc(NNC3=NCCCCC3)n1)OCCO2 | 1.07 µM
CCOc1ccc(C(=O)CCC(=O)NCC(=O)OCc2ccccc2)cc1OCC | 8 µM (inactive)
COc1ccc(CCNC(=O)Cc2cccc(C(F)(F)F)c2)cc1OC | 9.06 µM (inactive)
CCCc1cc(N2CCOCC2)n2nc(C)c(-c3ccccc3)c2n1 | < 0.5 µM
CCOc1ccc(CCNC(=O)CS(=O)Cc2nc(-c3ccc(OC)cc3)oc2C)cc1OCC (stereo unspecified) | 2.11 µM
CCCc1cc(N2CCCC2)n2nc(C)c(-c3ccccc3)c2n1 | 1.1 µM
COCCCn1c(SCC(=O)Nc2ccc(NC(=O)c3ccco3)c(OC)c2)nc2ccccc2c1=O | 1.85 µM
COc1ncccc1C(=O)NC1CCCc2c1cnn2-c1ccc(C)c(C)c1 (stereo unspecified) | 3.44 µM
Cc1cc(C(=O)OC(C)C(=O)Nc2nc(-c3ccccc3)cs2)c(C)o1 (stereo unspecified) | 0.758 µM
COc1cccc(C(=O)NC2CCCc3c2cnn3-c2cc(C)cc(C)c2)c1 (stereo unspecified) | 2.06 µM
